Assay results published in ChEMBL document CHEMBL4229550, “An antimycobacterial pleuromutilin analogue effective against dormant bacilli” (Bioorg Med Chem, 2018).
≈ marks a conversion by molar mass, not a printed value. Calls of active or inactive are those of the source. The rule behind the calls is not given here.

Key:
[1] = tested on: Acinetobacter baumannii; assay: Antibacterial activity against Acinetobacter baumannii ATCC 19606 incubated for 24 hrs under aerobic condition by MABA; assay type: functional; settings: ATCC 19606 = CIP 70.34 = JCM 6841, 24 h, read-out: MIC100
Method in brief: (§1)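 Mid-log cultures at OD 0.5 were exposed to serial dilutions under aerobic conditions at 37 °C for 24 h. Resazurin was then added from a 0.08% stock for 1 h. MIC100 was the lowest concentration where the dye stayed blue (pink means growth). Absorbance was also read at 570 and 600 nm.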

[2] = tested on: Staphylococcus aureus; assay: Antibacterial activity against Staphylococcus aureus BAA 1683 incubated for 24 hrs under aerobic condition by MABA; assay type: functional; settings: BAA 1683, 24 h, read-out: MIC100; method in brief: as §1
[3] = tested on: Staphylococcus aureus; assay: Antibacterial activity against Staphylococcus aureus BAA 2094 incubated for 24 hrs under aerobic condition by MABA; assay type: functional; settings: BAA 2094, 24 h, read-out: MIC100
Method in brief: (§2)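 Resazurin was then added from a 0.08% stock for 1 h. MIC100 was the lowest concentration where the dye stayed blue (pink means growth). Absorbance was also read at 570 and 600 nm.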

[4] = tested on: Klebsiella pneumoniae; assay: Antibacterial activity against Klebsiella pneumoniae ATCC 12019 incubated for 24 hrs under aerobic condition by MABA; assay type: functional; settings: ATCC 12019, 24 h, read-out: MIC100; method in brief: as §1
[5] = tested on: Enterococcus faecalis; assay: Bactericidal activity against Enterococcus faecalis ATCC 349 incubated for 24 hrs under aerobic condition by MABA; assay type: functional; settings: ATCC 349, 24 h
[6] = tested on: Staphylococcus aureus; assay: Antibacterial activity against Staphylococcus aureus ATCC 25923 incubated for 24 hrs under aerobic condition by MABA; assay type: functional; settings: ATCC 25923, 24 h, read-out: MIC100; method in brief: as §1
[7] = Selectivity index, ratio of IC50 for African green monkey Vero cells to MIC100 for replicating Mycobacterium tuberculosis H37Rv by MABA; assay type: toxicity; settings: read-out: Selectivity Index
Method in brief: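 Vero cells are cultured in EMEM with 10% FBS and exposed for 72 h to 0.78–200 µg/mL. Medium is switched to phenol-red-free EMEM, MTT is added, and formazan is read at 570 nm to give IC50. The selectivity index is Vero IC50 divided by the MABA MIC.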

[8] = tested on: Klebsiella pneumoniae; assay: Bactericidal activity against Klebsiella pneumoniae ATCC 12019 incubated for 24 hrs under aerobic condition by MABA; assay type: functional; settings: ATCC 12019, 24 h
[9] = tested on: Staphylococcus aureus; assay: Antibacterial activity against Staphylococcus aureus incubated for 24 hrs under aerobic condition by MABA; assay type: functional; settings: read-out: MIC100; method in brief: as §2
[10] = tested on: Staphylococcus aureus; assay: Antibacterial activity against Staphylococcus aureus BAA 44 incubated for 24 hrs under aerobic condition by MABA; assay type: functional; settings: BAA 44, 24 h, read-out: MIC100; method in brief: as §1
[11] = tested on: Staphylococcus aureus; assay: Bactericidal activity against Staphylococcus aureus BAA 1683 incubated for 24 hrs under aerobic condition by MABA; assay type: functional; settings: BAA 1683, 24 h
[12] = tested on: Escherichia coli; assay: Inhibition of protein translation/transcription in Escherichia coli S30 cell extract using circular DNA with pBESTluc after 60 mins by luciferase reporter gene assay; assay type: functional; settings: 1 h
Method in brief: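 E. coli S30 circular-DNA coupled transcription/translation kit with the pBESTluc template (firefly luciferase under the tac promoter). S30 extract, amino acids and premix are combined with compound in DMSO, and the reaction is started with DNA. Incubation is 60 min at 37 °C, stopped on ice, then luciferase luminescence is read.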

[13] = tested on: Bacillus subtilis; assay: Bactericidal activity against Bacillus subtilis ATCC 6051 incubated for 24 hrs under aerobic condition by MABA; assay type: functional; settings: ATCC 6051, 24 h
[14] = tested on: Enterococcus faecalis; assay: Bactericidal activity against Enterococcus faecalis ATCC 19433 incubated for 24 hrs under aerobic condition by MABA; assay type: functional; settings: ATCC 19433, 24 h
[15] = tested on: Streptococcus pneumoniae; assay: Antibacterial activity against Streptococcus pneumoniae ATCC 6301 incubated for 24 hrs under aerobic condition by MABA; assay type: functional; settings: ATCC 6301, 24 h, read-out: MIC100; method in brief: as §1
[16] = tested on: Staphylococcus aureus; assay: Bactericidal activity against Staphylococcus aureus ATCC 25923 incubated for 24 hrs under aerobic condition by MABA; assay type: functional; settings: ATCC 25923, 24 h
[17] = tested on: Staphylococcus aureus; assay: Bactericidal activity against Staphylococcus aureus BAA 44 incubated for 24 hrs under aerobic condition by MABA; assay type: functional; settings: BAA 44, 24 h
[18] = tested on: Streptococcus salivarius; assay: Antibacterial activity against Streptococcus salivarius […] incubated for 24 hrs under aerobic condition by MABA; assay type: functional; settings: read-out: MIC100; method in brief: as §2
[19] = tested on: Mycolicibacterium smegmatis; assay: Bactericidal activity against Mycobacterium smegmatis ATCC 607 incubated for 48 hrs under aerobic condition by MABA; assay type: functional; settings: ATCC 607, 48 h
[20] = tested on: Escherichia coli; assay: Bactericidal activity against Escherichia coli ATCC 10798 incubated for 24 hrs under aerobic condition by MABA; assay type: functional; settings: ATCC 10798, 24 h
[21] = tested on: Mycobacterium tuberculosis; assay: Bactericidal activity against replicating Mycobacterium tuberculosis H37Rv incubated for 15 days under aerobic condition by MABA; assay type: functional; settings: 360 h
Method in brief: (§3)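 Mtb H37Rv grown in 7H9/OADC at 37 °C with shaking to OD600 0.5. The 0.5-OD culture is exposed aerobically to serial dilutions for 15 days at 37 °C. Resazurin (0.02% stock) is then added for 4 h at 37 °C with shaking.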

[22] = tested on: Vero; assay: Cytotoxicity against African green monkey Vero cells assessed as reduction in cell viability after 72 hrs by MTT assay; assay type: cell-based; settings: Chlorocebus sabaeus
Method in brief: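 Vero cells were grown in complete EMEM with 10% FBS and exposed for 72 h to 0.78–200 µg/mL. The medium was then swapped for phenol-red-free EMEM and MTT was added. Formazan absorbance was read at 570 nm to give IC50.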

[23] = tested on: Staphylococcus aureus; assay: Bactericidal activity against Staphylococcus aureus incubated for 24 hrs under aerobic condition by MABA; assay type: functional
[24] = tested on: Streptococcus salivarius; assay: Bactericidal activity against Streptococcus salivarius ATCC 6301 incubated for 24 hrs under aerobic condition by MABA; assay type: functional; settings: ATCC 6301, 24 h
[25] = tested on: Acinetobacter baumannii; assay: Bactericidal activity against Acinetobacter baumannii ATCC 19606 incubated for 24 hrs under aerobic condition by MABA; assay type: functional; settings: ATCC 19606 = CIP 70.34 = JCM 6841, 24 h
[26] = tested on: Staphylococcus aureus; assay: Bactericidal activity against Staphylococcus aureus BAA 2094 incubated for 24 hrs under aerobic condition by MABA; assay type: functional; settings: BAA 2094, 24 h
[27] = tested on: Escherichia coli; assay: Antibacterial activity against Escherichia coli ATCC 10798 incubated for 24 hrs under aerobic condition by MABA; assay type: functional; settings: ATCC 10798, 24 h, read-out: MIC100; method in brief: as §1
[28] = tested on: Clostridioides difficile; assay: Bactericidal activity against Clostridium difficile ATCC 700057 incubated for 24 hrs […] by MABA; assay type: functional; settings: ATCC 700057, 24 h
[29] = tested on: Mycobacterium tuberculosis; assay: Antibacterial activity against replicating Mycobacterium tuberculosis H37Rv incubated for 15 days under aerobic condition by MABA; assay type: functional; settings: 360 h, read-out: MIC100; method in brief: as §3
[30] = tested on: Bacillus subtilis; assay: Antibacterial activity against Bacillus subtilis ATCC 6051 incubated for 24 hrs under aerobic condition by MABA; assay type: functional; settings: ATCC 6051, 24 h, read-out: MIC100; method in brief: as §1
[31] = tested on: Escherichia coli; assay: Inhibition of protein translation/transcription in Escherichia coli S30 cell extract at 0.1 ug/ml using circular DNA with pBESTluc after 60 mins by luciferase reporter gene assay; assay type: functional
Method in brief: (§4)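 Coupled transcription/translation used E. coli S30 extract, amino acid mix and premix, with the pBESTluc template carrying firefly luciferase under the tac promoter. Compounds were added in DMSO and reactions were started with DNA. Incubation was 60 min at 37 °C, stopped on ice, and luciferase was read after adding assay substrate.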

[32] = tested on: Mycolicibacterium smegmatis; assay: Antibacterial activity against Mycobacterium smegmatis ATCC 607 incubated for 48 hrs under aerobic condition by MABA; assay type: functional; settings: ATCC 607, 48 h, read-out: MIC100
Method in brief: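 Mid-log culture at OD 0.5 was incubated with serial dilutions aerobically at 37 °C for 48 h. Resazurin was then added from a 0.08% stock for 1 h. MIC100 was the lowest concentration that stayed blue; absorbance was also read at 570/600 nm.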

[33] = tested on: Enterococcus faecalis; assay: Antibacterial activity against Enterococcus faecalis ATCC 349 incubated for 24 hrs under aerobic condition by MABA; assay type: functional; settings: ATCC 349, 24 h, read-out: MIC100; method in brief: as §1
[34] = tested on: Enterococcus faecalis; assay: Antibacterial activity against Enterococcus faecalis ATCC 19433 incubated for 24 hrs under aerobic condition by MABA; assay type: functional; settings: ATCC 19433, 24 h, read-out: MIC100; method in brief: as §1
[35] = tested on: Streptococcus pneumoniae; assay: Bactericidal activity against Streptococcus pneumoniae ATCC 6301 incubated for 24 hrs under aerobic condition by MABA; assay type: functional; settings: ATCC 6301, 24 h
[36] = Apparent permeability from basolateral to apical side in human Caco2 cells at 10 uM after 2 hrs by LC-MS/MS analysis; assay type: ADME, cell-based; settings: caco-2, 2 h
[37] = tested on: Escherichia coli; assay: Inhibition of protein translation/transcription in Escherichia coli S30 cell extract at 0.5 ug/ml using circular DNA with pBESTluc after 60 mins by luciferase reporter gene assay; assay type: functional; method in brief: as §4
[38] = tested on: Mycobacterium tuberculosis; assay: Antibacterial activity against Mycobacterium tuberculosis; assay type: functional; settings: read-out: MIC100; method in brief: as §3

CC(=O)NC[C@H]1CN(c2ccc(N3CCOCC3)c(F)c2)C(=O)O1 [LINEZOLID] showed an MIC [1] greater than 25 mg/L, an MIC [2] of 12.5 mg/L (≈ 37.1 µM) and an MIC [3] greater than 25 mg/L. The MIC [4] was 25 mg/L (≈ 74.1 µM), the MBC [5] was greater than 25 mg/L and the MIC [6] was greater than 25 mg/L. The selectivity ratio [7] was greater than 333, the MBC [8] was greater than 25 mg/L and the MIC [9] was 0.78 mg/L (≈ 2.31 µM). It also gave an MIC [10] greater than 25 mg/L, an MBC [11] of 25 mg/L (≈ 74.1 µM) and an IC50 [12] of 0.05 mg/L (≈ 0.148 µM). It also gave an MBC [13] of 6.25 mg/L (≈ 18.5 µM), an MBC [14] of 25 mg/L (≈ 74.1 µM) and an MIC [15] of 25 mg/L (≈ 74.1 µM). For the same compound, the MBC [16] was greater than 25 mg/L, the MBC [17] was greater than 25 mg/L and the MIC [18] was 3.13 mg/L (≈ 9.28 µM). For the same compound, the MBC [19] was 0.8 mg/L (≈ 2.37 µM), the MBC [20] was greater than 25 mg/L and the MBC [21] was 1.61 mg/L (≈ 4.77 µM). It also gave an IC50 [22] greater than 200 mg/L, an MBC [23] of 1.56 mg/L (≈ 4.62 µM) and an MBC [24] greater than 25 mg/L. The MBC [25] was greater than 25 mg/L, the MBC [26] was greater than 25 mg/L and the MIC [27] was 25 mg/L (≈ 74.1 µM). For the same compound, the MBC [28] was 3.13 mg/L (≈ 9.28 µM), the MIC [29] was 0.6 mg/L (≈ 1.78 µM) and the MIC [30] was 3.13 mg/L (≈ 9.28 µM). The inhibition [31] was “Active”, the MIC [32] was 0.2 mg/L (≈ 0.593 µM) and the MIC [33] was greater than 25 mg/L. The MIC [34] was 12.5 mg/L (≈ 37.1 µM) and the MBC [35] was greater than 25 mg/L.
With CNC(=C[N+](=O)[O-])NCCSCc1ccc(CN(C)C)o1 [RANITIDINE] the Papp [36] was 11.4 nm/s.
For C=C[C@]1(C)C[C@@H](OC(=O)CSC(C)(C)CNC(=O)[C@H](N)CC(C)C)[C@]2(C)[C@H](C)CC[C@]3(CC[C@@H](O)[C@H]32)[C@@H](C)[C@@H]1O, the inhibition [37] was “Active”, the selectivity ratio [7] was 11.4 and the IC50 [22] was 35 mg/L (≈ 60.3 µM). For the same compound, the MIC [38] was less than 6.25 mg/L, the MIC [29] was 3.06 mg/L (≈ 5.27 µM) and the inhibition [31] was “Active”.
